Reference: ChEMBL document CHEMBL4673174, “meta-Substituted benzenesulfonamide: a potent scaffold for the development of metallo-beta-lactamase ImiS inhibitors” (RSC Med Chem, 2020)
Values after ≈ are worked out from the molar mass of the structure shown. Active and inactive are the calls of the source. No cut-off for these calls is given here.

Tests used:
Escherichia coli [1] = experiment: Antibacterial activity against Escherichia coli BL21 (DE3) assessed as inhibition of bacterial growth incubated for 16 hrs by CLSI broth microdilution method; assay type: functional
Bacteria [2] = experiment: Inhibition of beta-lactamase ImiS (unknown origin) in expressed Escherichia coli BL21 (DE3) assessed as potentiation of imipenem induced antibacterial activity by measuring imipenem MIC at 64 ug/ml incubated for 16 hrs by CLSI broth microdilution method (reference value: 16 ug/ml); conditions: dose 64.0 µg/ml
In short: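 E. coli BL21 (DE3) carrying pET26b-ImiS grown in MH broth to OD600 0.5, diluted to 1 × 10^5 CFU mL–1. CLSI broth dilution; imipenem serially diluted, inhibitor at 64 μg mL–1 stock.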

Bacteria [3] = experiment: Inhibition of bacterial ImiS expressed in Escherichia coli BL21 (DE3) at 20 uM using imipenem as substrate by spectrometry analysis relative to control
In short: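 Purified ImiS with imipenem (40 μM) in 30 mM Tris pH 7.0; inhibitor at 20 μM, DMSO below 0.5%. Hydrolysis followed at 300 nm by UV-vis; initial rates in triplicate, averaged. Percent inhibition = activity without inhibitor (100%) minus residual activity.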

Bacteria [4] = experiment: Inhibition of beta-lactamase ImiS (unknown origin) expressed in Escherichia coli BL21 (DE3) assessed as potentiation of meropenem induced antibacterial activity by measuring meropenem MIC at 64 ug/ml incubated for 16 hrs by CLSI broth microdilution method (reference value: 64 ug/ml); conditions: dose 64.0 µg/ml
Bacteria [5] = experiment: Inhibition of bacterial NDM-1 expressed in Escherichia coli BL21 (DE3) at 20 uM using cefazolin as substrate by spectrometry analysis relative to control
In short: (§1)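 Purified L1 or NDM-1; cefazolin (40 μM) substrate, hydrolysis monitored at 262 nm by UV-vis. Inhibitor at 20 μM. Initial rates with and without inhibitor measured in triplicate and averaged; percent inhibition = uninhibited activity (100%) minus residual activity.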

[6] = Inhibition of bacterial ImiS expressed in Escherichia coli BL21 (DE3) using imipenem as substrate preincubated for 3 hrs with enzyme followed by substrate addition by spectrometry analysis; set-up: species or system Bacteria
In short: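 Purified ImiS preincubated 3 h with inhibitor (six concentrations, 0.01–20 μM; DMSO below 0.5%) in 30 mM Tris pH 7.0, 25 °C; imipenem 40 μM. Hydrolysis read at 300 nm, rates in triplicate. IC50 from linear fit of mean percent inhibition against inhibitor concentration.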

Bacteria [7] = experiment: Inhibition of bacterial L1 expressed in Escherichia coli BL21 (DE3) at 20 uM using cefazolin as substrate by spectrometry analysis relative to control; in short: as §1
[8] = Cytotoxicity against mouse L929 cells assessed as cell viability up to 200 uM measured after 48 hrs by MTT assay; assay type: cell-based; conditions: read-out: Activity
Bacteria [9] = experiment: Inhibition of bacterial ImiS expressed in Escherichia coli BL21 (DE3) by measuring hydrolysis of imipenem using imipenem as substrate preincubated for 3 hrs with enzyme followed by substrate addition by isothermal titration calorimetric method; conditions: dose microM 0.1-10, time 3.0 hrs
In short: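 ITC, single-injection mode, 25 °C, 30 mM Tris with 0.5% DMSO. ImiS (100 nM) preincubated 3 h with inhibitor (0–10 μM), then one 38 μL injection of imipenem (0.5 mM); stirring 750 rpm. Heat flow (dq/dt) recorded every 1 s until return to baseline.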

Mus musculus [10] = experiment: In vivo antibacterial activity against Escherichia coli BL21 (DE3) expressing ImiS infected in Kunming mouse assessed as reduction in bacterial load spleen at 10 mg/kg, ip administered after 2 hrs post infection and measured after 24 hrs; assay type: functional, organism-based
In short: (§2)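 Kunming mice (male and female, 20 ± 2 g), six per group, infected ip with 200 μL E. coli BL21 (DE3)-ImiS suspension (OD600 = 1.0). At 2 h, single ip dose: PBS, meropenem 10 mg kg–1, inhibitor 10 mg kg–1, or meropenem plus inhibitor (each 10 mg kg–1). Euthanized 24 h post-infection; 0.1 g spleen and liver homogenized in 1 mL PBS, serially diluted, plated on LB agar for cfu.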

Mus musculus [11] = experiment: In vivo inhibition of beta-lactamase ImiS (unknown origin) expressed in Escherichia coli BL21 (DE3) infected in Kunming mouse assessed as potentiation of meropenem-induced reduction in bacterial load in spleen at 10 mg/kg, ip administered after 2 hrs post infection and measured after 24 hrs; assay type: functional, organism-based; in short: as §2
Escherichia coli [12] = experiment: In vivo antibacterial activity against Escherichia coli BL21(DE3) expressing ImiS infected in Kunming mouse assessed as reduction in bacterial load liver at 10 mg/kg, ip administered after 2 hrs post infection and measured after 24 hrs; assay type: functional, organism-based; in short: as §2
[13] = Mixed type inhibition of bacterial ImiS using varying levels of imipenem as substrate assessed as hydrolysis by Line weaver Burk plot analysis; set-up: species or system Bacteria
In short: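 Initial imipenem hydrolysis rates by ImiS at 20, 40, 60, 80 and 100 μM substrate, inhibitor at 0, 1, 5 and 10 μM; 300 nm read-out, triplicate. Mode assigned from Lineweaver–Burk plots; Ki from fits of initial velocity against substrate concentration at each inhibitor level.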

Bacteria [14] = experiment: Inhibition of bacterial ImiS expressed in Escherichia coli BL21 (DE3) at 10 uM using imipenem as substrate by spectrometry analysis relative to control
In short: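 Time and concentration dependence: ImiS incubated with inhibitor at 0.5, 1 or 5 μM over varying times, or over 0.01–10 μM for the inhibition curve; residual activity against imipenem measured spectrophotometrically at 300 nm in 30 mM Tris pH 7.0.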

Mus musculus [15] = experiment: In vivo inhibition of beta-lactamase ImiS (unknown origin) expressed in Escherichia coli BL21 (DE3) infected in Kunming mouse assessed as potentiation of meropenem-induced reduction in bacterial load in liver at 10 mg/kg, ip administered after 2 hrs post infection and measured after 24 hrs; assay type: functional, organism-based; in short: as §2

Structure (SMILES) | MIC (Escherichia coli [1]) [µg/mL] | MIC (Bacteria [2]) [µg/mL] | inhibition (Bacteria [3]) [%] | MIC (Bacteria [4]) [µg/mL] | inhibition (Bacteria [5]) [%] | IC50 [6] [µM] | inhibition (Bacteria [7]) [%] | viability at 48 h [8] [%] | inhibition (Bacteria [9]) | Activity (Mus musculus [10]) | inhibition (Mus musculus [11]) | Activity (Escherichia coli [12]) | Ki [13] [µM] | inhibition (Bacteria [14]) [%] | inhibition (Mus musculus [15])
C[C@@H](O)[C@H]1C(=O)N2C(C(=O)O)=C(SCCNC=N)C[C@H]12 [IMIPENEM ANHYDROUS] | 0.25 (≈ 0.835 µM) | – | – | – | – | – | – | – | – | – | – | – | – | – | –
CC(C)(C)c1ccc(C(=O)Nc2ccc(S(N)(=O)=O)cc2)cc1 | – | 8 | > 70 | 32 | < 20 | 3.3 | < 20 | – | – | – | – | – | – | – | –
NS(=O)(=O)c1ccc(NC(=O)c2ccc(O)cc2)cc1 | – | 8 | > 70 | 32 | < 20 | 5.6 | < 20 | – | – | – | – | – | – | – | –
CC(C)(C)c1ccc(C(=O)Nc2ccccc2S(N)(=O)=O)cc1 | – | 8 | > 70 | 32 | < 20 | 4.6 | < 20 | > 80 | – | – | – | – | – | – | –
NS(=O)(=O)c1ccc(NC(=O)c2ccc(Cl)cc2)cc1 | – | 8 | > 70 | 32 | < 20 | 5.1 | < 20 | > 80 | – | – | – | – | – | – | –
NS(=O)(=O)c1ccc(NC(=O)c2cccc(Br)c2)cc1 | – | 8 | > 70 | 32 | < 20 | 2.7 | < 20 | – | – | – | – | – | – | – | –
NS(=O)(=O)c1cccc(NC(=O)CCc2ccccc2)c1 | – | 4 | > 70 | 16 | < 20 | 0.16 | < 20 | – | – | – | – | – | – | – | –
NS(=O)(=O)c1cccc(NC(=O)c2cccc(Br)c2)c1 | – | 4 | > 70 | 16 | < 20 | 0.14 | < 20 | – | – | – | – | – | – | – | –
CC(C)(C)c1ccc(C(=O)Nc2cccc(S(N)(=O)=O)c2)cc1 | – | 4 | > 70 | 16 | < 20 | 0.23 | < 20 | – | – | – | – | – | – | – | –
NS(=O)(=O)c1ccc(NC(=O)c2ccccc2)cc1 | – | 8 | > 70 | 32 | < 20 | 7.5 | < 20 | – | – | – | – | – | – | – | –
NS(=O)(=O)c1cccc(NC(=O)c2ccccc2)c1 | – | 4 | > 70 | 16 | < 20 | 0.15 | < 20 | – | – | – | – | – | – | – | –
NS(=O)(=O)c1ccc(NC(=O)CCc2ccccc2)cc1 | – | 8 | > 70 | 32 | < 20 | 3.5 | < 20 | – | – | – | – | – | – | – | –
NS(=O)(=O)c1ccc(NC(=O)CC(c2ccccc2)c2ccccc2)cc1 | – | 8 | > 70 | 32 | < 20 | 4.1 | < 20 | – | – | – | – | – | – | – | –
NS(=O)(=O)c1cccc(NC(=O)c2cccc([N+](=O)[O-])c2)c1 | – | 4 | > 70 | 16 | < 20 | 0.86 | < 20 | – | – | – | – | – | – | – | –
NS(=O)(=O)c1cccc(NC(=O)c2ccc(Cl)cc2)c1 | – | 4 | > 70 | 16 | < 20 | 0.44 | < 20 | > 80 | – | – | – | – | – | – | –
NS(=O)(=O)c1ccccc1NC(=O)c1ccc(Cl)cc1 | – | 8 | > 70 | 32 | < 20 | 5.4 | < 20 | – | – | – | – | – | – | – | –
CCN(CC)c1ccc2c(-c3ccccc3C(=O)Oc3ccc(S(N)(=O)=O)cc3)c3ccc(=[N+](CC)CC)cc-3oc2c1 | – | 8 | – | 32 | – | 6.8 | – | – | – | – | – | – | – | – | –
NS(=O)(=O)c1cccc(NC(=O)c2ccc(C(F)(F)F)cc2)c1 | – | 4 | > 70 | 16 | < 20 | 0.31 | < 20 | – | – | – | – | – | – | – | –
COC(=O)c1ccc(C(=O)Nc2cccc(S(N)(=O)=O)c2)cc1 | – | 4 | 95 | 16 | < 20 | 0.11 | < 20 | > 80 | Dose-dependent effect | inactive | Active | inactive | 0.55 | 92 | Active
NS(=O)(=O)c1ccc(NC(=O)c2ccc(C(F)(F)F)cc2)cc1 | – | 8 | > 70 | 32 | < 20 | 9.3 | < 20 | – | – | – | – | – | – | – | –
COC(=O)c1ccc(C(=O)Nc2ccc(S(N)(=O)=O)cc2)cc1 | – | 8 | > 70 | 32 | < 20 | 7.3 | < 20 | – | – | – | – | – | 8 | – | –
NS(=O)(=O)c1ccc(NC(=O)c2cccc([N+](=O)[O-])c2)cc1 | – | 8 | > 70 | 32 | < 20 | 4.8 | < 20 | – | – | – | – | – | – | – | –
